# Only some compounds are listed: those with a hit (about 2.9% of all), similar ones and a draw of the others.
# CHO parental Ca = signal in parental CHO cells, OX1R antagonist counter-screen; parental CHO-K1, ATP-induced calcium, Fluo-8 fluorescence; inhibition, % at 5.6 µM; hit rate 0.63% among 330,000;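 active means inhibition above that plate's mean sample inhibition plus 3 SD, cut at about 26% in these data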
#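 Material – parental CHO cells · Reagent – ATP stimulus · Compound – single nominal dose of 5.6 µM per compound · Detection – Fluo-8 fluorescence · Read-out basis – percent inhibition of calcium signal · Controls – ATP-challenged DMSO wells low, unchallenged DMSO wells high · Repeats – no replicates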
# CHO-K1 Ca PAM = M1 PAM counterscreen hit in parental CHO-K1 cells; hit rate 0.02% among 360,000; activation, % at 3 µM; ATP EC20, Fluo-8 calcium fluorescence; 0% at ATP EC20, 100% at ATP max; AID 602247;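 active means activation above the run cutoff, the mean activation of all test compounds plus 3 SD, cut at about 40% in these data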;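 further: peak over basal fluorescence ratio in a 140 s read after ATP addition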
# OX1R antag-1 = antagonists of human orexin 1 receptor; O43613; CHO/OX1R cells, Fluo-8 calcium fluorescence, orexin A; inhibition, % at 5 µM; hit rate 0.43% among 330,000;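 active means inhibition above its plate's threshold, mean inhibition of all tested compounds on the plate plus 3 SD, cut at about 37% in these data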
# Target sequence (O43613 whole entry, looked up): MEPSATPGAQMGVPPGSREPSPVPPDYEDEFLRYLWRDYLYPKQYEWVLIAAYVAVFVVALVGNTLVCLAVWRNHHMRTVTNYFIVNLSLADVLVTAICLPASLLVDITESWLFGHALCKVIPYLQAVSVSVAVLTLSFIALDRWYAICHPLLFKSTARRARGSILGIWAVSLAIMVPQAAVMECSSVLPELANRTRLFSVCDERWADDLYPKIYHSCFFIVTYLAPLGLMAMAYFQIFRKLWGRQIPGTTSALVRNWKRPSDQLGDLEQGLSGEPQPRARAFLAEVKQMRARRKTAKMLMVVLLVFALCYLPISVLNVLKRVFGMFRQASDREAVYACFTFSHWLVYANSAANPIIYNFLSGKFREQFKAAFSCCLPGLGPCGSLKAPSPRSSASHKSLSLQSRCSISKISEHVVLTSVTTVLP
# M1 ag parental = nonselective activator or artifact in parental CHO-K1 cells | Fluo-8 calcium fluorescence; scaled to maximal ATP response, vehicle zero | activation, % at 3 µM | hit rate 0.48% among 360,000; in the data active means activation above about 15%;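 further: untransfected CHO-K1 host cells lacking M1 receptor as counterscreen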
# CHO-K1 Ca antag = M1 antagonist counterscreen hit in parental CHO-K1 cells. ATP-induced calcium, Fluo-8 fluorescence. inhibition, % at 3 µM. hit rate 0.6% among 360,000. AID 602250;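 active means inhibition above a per-plate cutoff, the plate's mean sample inhibition plus 3 SD, cut at about 24% in these data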
# OX1R antag-2 = OX1R (human) antagonism; O43613; OX1R-expressing cells, FRET antagonist read-out; inhibition, % at 6.6 µM; hit rate 1.8% among 330,000; in the data active means inhibition mostly above about 38%, no sharp cut-off; inactive means mostly below about 40%
# OX1R Ca confirm = OX1R (human) antagonism, confirmed; CHO/OX1R cells, orexin A calcium Fluo-8 fluorescence; hit rate 38% among 1,100; shares compounds with OX1R antag-1; inhibition, % at 5 µM; AID 492963; in the data active means inhibition above about 29%
# CHO Ca triplic = counter-screen: parental CHO calcium response change, triplicate; shares compounds with OX1R antag-1; parental CHO-K1, ATP-induced calcium, Fluo-8 fluorescence; inhibition, % at 5.6 µM; hit rate 9.3% among 1,100; AID 492965;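 active means inhibition above a per-plate limit, the mean inhibition of that plate's test compounds plus 3 SD, cut at about 25% in these data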
# OX1R HTRF confirm = confirmation of human orexin 1 receptor antagonists, HTRF format; inhibition, % at 6.6 µM; OX1R-expressing cells, HTRF antagonist assay; AID 492964; shares compounds with OX1R antag-2; hit rate 49% among 1,800; in the data active means inhibition above about 55%;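 further: CHO cells expressing OX1R stimulated with orexin A at about EC80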
# CHO-K1 HTRF cnt = counter-screen: parental CHO-K1 HTRF response; parental CHO-K1 cells, HTRF counterscreen; shares compounds with OX1R antag-2; inhibition, % at 6.6 µM; AID 493232; hit rate 48% among 1,800; in the data active means inhibition above about 17%
# Numbers stand for hits; - = inactive; . = no result given.
SMILES,CHO parental Ca,CHO-K1 Ca PAM,OX1R antag-1,M1 ag parental,CHO-K1 Ca antag,OX1R antag-2,OX1R HTRF confirm,CHO-K1 HTRF cnt,others
Cc1c(Nc2ccc3nonc3c2[N+](=O)[O-])c(=O)n(-c2ccccc2)n1C,-,-,-,-,-,195,-,87,
Cc1ccc2nc3c(cc(C(=O)NCCc4ccccc4)c(=N)n3CCCN3CCOCC3)c(=O)n2c1,-,-,-,-,-,115,68,69,
C[C@@H]1CN([C@H](C)CO)C(=O)CCCn2nncc2CO[C@@H]1CN(C)S(=O)(=O)c1ccc2c(c1)OCCCO2,.,-,.,-,-,.,.,.,
N#Cc1ccccc1OCC(=O)Nc1cccc(S(=O)(=O)N2CCCCCC2)c1,-,-,-,-,-,-,.,.,OX1R Ca confirm=-;CHO Ca triplic=-
CCOc1ccc(N=C2NC(=O)S/C2=C\c2ccc(Cl)cc2)cc1,-,-,-,-,-,-,.,.,
COC(=O)C1=C(C)NC2=C(C(=O)CCC2)C1c1cn(Cc2ccc(Br)cc2)nc1-c1ccccc1 (stereo not drawn),-,-,-,-,-,74.8,-,-,OX1R Ca confirm=-;CHO Ca triplic=-
Nn1c(-c2cccs2)nc2sc3c(c2c1=O)CCCC3,-,-,45,-,-,111,81,-,OX1R Ca confirm=-;CHO Ca triplic=-
CCOC(=O)C1(Cc2ccc(Cl)cc2)CCN(C(=O)c2cc(C)nc(C)n2)CC1,-,-,-,-,-,-,.,.,
CSc1nc2ccc3nc(NC(=O)c4cccs4)sc3c2s1,-,-,56.4,-,-,81.0,94.8,-,OX1R Ca confirm=84.8;CHO Ca triplic=-
CN(/N=C/c1cc([N+](=O)[O-])ccc1O)c1ccccc1,-,-,49.5,-,-,73.0,93.1,-,OX1R Ca confirm=47.5;CHO Ca triplic=-
C=CCNc1ncnc2c1ncn2[C@H]1CN(C2CCCC2)C[C@@H](CO)O1,.,-,.,-,-,.,.,.,
COc1ccc([C@H]2N[C@]3(CCCN(Cc4ccco4)C3=O)[C@H]3C(=O)N(Cc4ccccc4)C(=O)[C@@H]23)cc1,.,-,.,-,-,.,.,.,
Cc1occc1-c1nnc(SCC(=O)NCCc2ccccc2)n1C(C)c1ccccc1 (stereo not drawn),-,-,64,-,-,83,77,-,OX1R Ca confirm=30;CHO Ca triplic=-
CCOC(=O)c1ccc(NC(=O)[C@@H]2CCC(=O)N2C2OC(=O)c3c2ccc(OC)c3OC)cc1 (stereo partly drawn),.,-,.,-,-,.,.,.,
O=C(Nc1ccc(Cl)c(Cl)c1)c1cccc(S(=O)(=O)NCc2cccnc2)c1,-,-,-,19.8,28.2,66.7,77.3,-,OX1R Ca confirm=38.3;CHO Ca triplic=55.1
O=c1c2ccccc2oc2cc(-c3ccc4[nH]ccc4c3)ccc12,-,-,67,-,-,88,88,-,OX1R Ca confirm=76;CHO Ca triplic=-
CC1(C(=O)OCC(=O)Nc2nc(-c3ccc(F)c(F)c3)cs2)CC1(Cl)Cl (stereo not drawn),-,-,-,-,-,-,.,.,OX1R Ca confirm=-;CHO Ca triplic=-
Cc1ccc(C)c(N(CC(=O)NC2CCCC2)C(=O)c2oc(C(C)(C)C)cc2C)c1,-,-,94.7,-,-,63.2,71.2,-,OX1R Ca confirm=47.2;CHO Ca triplic=-
CCCCNC(=O)CCC(=O)NNc1nc2ccccc2c2nc(-c3ccccc3)nn12,-,-,-,-,-,77,92,-,OX1R Ca confirm=33;CHO Ca triplic=-
COc1ccc2nc(Nc3nc(C)c(C(C)=O)s3)sc2c1,-,-,-,-,-,81,-,-,
O=[N+]([O-])c1cccc(-c2nc(-c3cccs3)c(-c3cccs3)[nH]2)c1,-,-,-,-,-,99.1,74.0,-,OX1R Ca confirm=-;CHO Ca triplic=-
CCOC(=O)Nc1nn(-c2ccc(C)cc2)c(=O)c(C#N)c1C,-,-,-,-,-,120.2,58.1,61.4,
Cc1[nH]c2ccccc2c1C(=O)CSc1nc2ccccc2[nH]1,-,-,53.8,-,-,79.6,90.6,-,OX1R Ca confirm=37.6;CHO Ca triplic=-
C/C(CC(=O)Nc1cccc2c1CCCC2)=N\NC=O,-,-,-,-,-,-,.,.,
Cc1ccc(C)c(S(=O)(=O)Nc2cc3c4c(c2)CCC(=O)N4CCC3)c1,-,-,-,-,-,-,.,.,
SMILES,CHO parental Ca,CHO-K1 Ca PAM,OX1R antag-1,M1 ag parental,CHO-K1 Ca antag,OX1R antag-2,OX1R HTRF confirm,CHO-K1 HTRF cnt,others
CN(C)[C@H]1CCN([C@H]2CS(=O)(=O)N[C@@H]2COCc2ccccc2)C1,.,-,.,-,-,.,.,.,
N#CCCn1cc(/C=N/NC(N)=S)c(-c2ccc(-c3ccccc3)cc2)n1,-,-,-,-,-,-,.,.,OX1R Ca confirm=-;CHO Ca triplic=-
OCCC1CN(Cc2cccc3c2OCO3)CCN1C1CCCC1 (stereo not drawn),-,-,-,-,-,-,.,.,
NNC(=O)c1cc2sccc2s1,-,-,91.1,-,-,86.8,-,-,OX1R Ca confirm=-;CHO Ca triplic=-
COc1ccc(-c2cc3nc(-c4ccccc4)cc(N4CCC5(CC4)OCCO5)n3n2)cc1,-,-,67,-,-,50,68,-,OX1R Ca confirm=31;CHO Ca triplic=-
COc1ccc(C(=O)c2cn[nH]c2-c2cc(C)ccc2O)cc1,-,-,-,-,-,-,.,.,
COc1cccc(/C=C2/Oc3ccccc3N(CC(=O)NCC3CCCO3)C2=O)c1 (stereo not drawn),-,-,75,-,-,109,94,-,OX1R Ca confirm=94;CHO Ca triplic=-
O=C(Nc1ccc(F)cc1)C1CCCN1S(=O)(=O)c1ccc(Br)cc1 (stereo not drawn),-,-,-,-,-,81.4,88.6,-,OX1R Ca confirm=37.5;CHO Ca triplic=-
Cc1nn(C)c(C)c1N=Cc1c(O)ccc2ccccc12,-,-,43,-,-,83,77,-,OX1R Ca confirm=-;CHO Ca triplic=-
Cc1ccc(N(C)S(=O)(=O)c2cccc(C(=O)NCC(c3cccs3)N3CCOCC3)c2)cc1 (stereo not drawn),-,-,46.8,-,-,78.4,93.9,-,OX1R Ca confirm=38.3;CHO Ca triplic=-
CCCC[n+]1ccn(C2=C([O-])c3ccccc3C(=O)/C2=N\S(=O)(=O)c2ccccc2)c1,-,-,-,-,-,165,-,94,
Cc1ccc(S(=O)(=O)NC(=NC2CCCCC2)c2ccc(Cl)cc2)cc1,-,-,-,-,-,-,.,.,
NC(=O)c1cccc(C(N)=O)n1,-,-,-,-,-,-,.,.,
O=C(O)c1ccc(Cl)cc1NC(=O)C1CCN(S(=O)(=O)c2cccs2)CC1,.,-,.,-,-,.,.,.,
CCOC(=O)c1cc2c(=O)n3cccc(C)c3nc2n(Cc2ccco2)c1=NC(=O)c1cccnc1,.,-,.,-,-,.,.,.,
O=C(Cn1cnc2cc([N+](=O)[O-])ccc2c1=O)NCc1ccccc1,-,-,-,-,-,95,55,62,
Cc1cc(C)cc(NCc2cc3c(cc2[N+](=O)[O-])OCO3)c1,-,-,-,-,-,-,.,.,
